This passage reports IC50, selectivity ratio and CC50 results from ChEMBL document CHEMBL4765392, “Development of coumarine derivatives as potent anti-filovirus entry inhibitors targeting viral glycoprotein” (Eur J Med Chem, 2020).

A short description of data set [1]: Inhibition of envelope glycoprotein in HIV pseudotyped Zaire Ebolavirus infected in human A549 cells assessed as reduction in virus entry measured after 48 hrs by luciferase reporter gene assay. As to conditions: A549, 48 h. It is filed as cell-based. In short, it runs like this: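 A549 cells (5000/well, seeded 24 h prior) incubated 48 h with 3-fold serial compound dilutions premixed with HIV-backbone luciferase pseudovirions bearing EBOV GP. Entry quantified by luciferase signal, normalized to virus-alone cells. IC50 from logistic regression of dose-response curves.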

Data set [2] relates to envelope glycoprotein of Marburgvirus. Briefly: Selectivity index, ratio of CC50 for human A549 cells to IC50 for inhibition of envelope glycoprotein in HIV pseudotyped Marburgvirus infected in human A549 cells assessed as reduction in virus entry. As to conditions: read-out: Ratio CC50/IC50. It is filed as toxicity, cell-based. In short, it runs like this:
(§1)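 IC50 wells also got HIV luciferase pseudovirions bearing MARV GP or EBOV GP, read by luciferase. CC50 wells got fresh media, read by CellTiter-Glo. Both values come from logistic dose-response fits, and the index is CC50 divided by IC50.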

Data set [3] deals with envelope glycoprotein of Zaire Ebolavirus. Briefly: Selectivity index, ratio of CC50 for human A549 cells to IC50 for inhibition of envelope glycoprotein in HIV pseudotyped Zaire Ebolavirus infected in human A549 cells assessed as reduction in virus entry. It is filed as toxicity, cell-based. As to conditions: read-out: Ratio CC50/IC50. In short, it runs like this:
as §1

Data set [4] is described as follows: Cytotoxicity against human A549 cells assessed as reduction in cell viability by Celltiter-Glo assay. The data set is classed as cell-based. In short, it runs like this:
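Low-passage A549 cells seeded at 5000/well 24 h ahead, then exposed for 48 h to 3-fold serial compound dilutions in fresh media without virus. Viability read by CellTiter-Glo luminescence and normalized to medium-only cells. CC50 from logistic regression fit of dose-response curves.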

A value given as a limit tells only on which side of the number the result lay.

As for `NC(=O)C1CCN(CC(O)COc2ccc3c(C4CC4)c(Cc4ccccc4)c(=O)oc3c2)CC1` (centres undefined), the IC50 in data set [1] worked out at 9.4 µM. Besides, the selectivity ratio in data set [2] is 15.3; in data set [3] it was more than 10.6. Also, the CC50 in data set [4] was more than 100 µM.

Regarding `Cc1c(Cc2ccccc2)c(=O)oc2cc(OCC(O)CNc3nccs3)ccc12` (centres undefined), the IC50 in data set [1] was 2.1 µM. Besides, the selectivity ratio was found to be 33.2 in data set [2] and 44.3 in data set [3]. Also, the CC50 in data set [4] is 93 µM.

Regarding `Cc1c(Cc2cccc(F)c2)c(=O)oc2cc(OCC(O)CN3CCC(C(N)=O)CC3)ccc12` (centres undefined), the IC50 in data set [1] worked out at 1.6 µM. Besides, the selectivity ratio in data set [2] is 22.5; in data set [3], 34. Besides, in data set [4], the CC50 is 53.3 µM.

As to `Cc1c(Cc2ccccc2)c(=O)oc2cc(OCC(O)CNCc3cccs3)ccc12` (centres undefined), the IC50 in data set [1] amounted to 3.5 µM. Further, the selectivity ratio in data set [2] and in data set [3] was 24.9 each time. Also, the CC50 in data set [4] was 87.3 µM.

On to `Cc1c(Cc2ccc(-c3ccccc3)cc2)c(=O)oc2cc(OCC(O)CN3CCC(C(N)=O)CC3)ccc12` (centres undefined), for which the IC50 in data set [1] is 0.7 µM. Also, the selectivity ratio is 111 in data set [2] and more than 143 in data set [3]. In addition, in data set [4], the CC50 was more than 100 µM.

As to `Cc1c(Cc2ccccc2)c(=O)oc2cc(OCC(CN3CCC(C(N)=O)CC3)Oc3ccccc3F)ccc12` (centres undefined), the half-inhibitory concentration (IC50) in data set [1] came out at 22.5 µM. Moreover, the selectivity ratio in data set [2] is 3.9; in data set [3], 3.5. Moreover, the CC50 in data set [4] stood at 79.6 µM.

Regarding `Cc1ccc2nc(NCC(O)COc3ccc4c(C)c(Cc5ccccc5)c(=O)oc4c3)sc2c1` (centres undefined), in data set [1], the IC50 was found to be 10.2 µM. The selectivity ratio in data set [2] is 11.3; in data set [3], more than 9.8. Further, the CC50 in data set [4] was more than 100 µM.

Take `Cc1c(Cc2ccc(-c3ccccc3)cc2)c(=O)oc2cc(OCC(O)CNc3nccs3)ccc12` (centres undefined): the IC50 in data set [1] was determined as 2.7 µM. Moreover, the values for the selectivity ratio in data set [2] and in data set [3] were 29.3 and 14.1, respectively. Besides, in data set [4], the half-maximal cytotoxic concentration (CC50) is 38.1 µM.

For the compound `Cc1cc(=O)oc2cc(OCC(O)CN3CCC(C(N)=O)CC3)ccc12` (centres undefined), the half-inhibitory concentration (IC50) in data set [1] came out at 9.3 µM. Moreover, the selectivity ratio was 12 in data set [2] and more than 10.8 in data set [3]. Besides, in data set [4], the CC50 was more than 100 µM.

For the compound `Cc1c(Cc2ccc(F)cc2Cl)c(=O)oc2cc(OCC(O)CN3CCC(C(N)=O)CC3)ccc12` (centres undefined), the IC50 in data set [1] came to 3.1 µM. For the same compound, the results for the selectivity ratio in data set [2] and in data set [3] were 7.7 and 29, respectively. Besides, the CC50 in data set [4] worked out at 90.8 µM.

Consider `Cc1c(Cc2ccccc2)c(=O)oc2cc(OCC(O)CNCc3ccccc3)ccc12` (centres undefined), for which the concentration for half-maximal inhibition (IC50) in data set [1] amounted to 1.3 µM. The results for the selectivity ratio in data set [2] and in data set [3] were 45.5 and more than 75, respectively. Also, in data set [4], the CC50 was more than 100 µM.

Regarding `Cc1c(Cc2ccc(-c3ccc(F)cc3)cc2)c(=O)oc2cc(OCC(O)CN3CCC(C(N)=O)CC3)ccc12` (centres undefined), the IC50 in data set [1] stood at 1.5 µM. Also, the selectivity ratio in data set [2] was 18.1; in data set [3] it was 13.1. In data set [4], the CC50 is 19.3 µM.

On to `Cc1c(Cc2ccccc2)c(=O)oc2cc(OCC(O)CNCCc3ccccn3)ccc12` (centres undefined), for which the IC50 in data set [1] was 3.6 µM. Further, the selectivity ratio in data set [2] turned out to be 9.3; in data set [3], 15.6. Besides, in data set [4], the CC50 is 54.9 µM.

For `Cc1c(Cc2ccccc2)c(=O)oc2cc(OCC(O)CNCCc3cccnc3)ccc12` (centres undefined), in data set [1], the IC50 was determined as 1.3 µM. The selectivity ratio in data set [2] stood at 16.4; in data set [3], 20.5. The CC50 in data set [4] amounted to 27.4 µM.

With `Cc1c(Cc2ccc(-c3ccc(C=O)c(F)c3)cc2)c(=O)oc2cc(OCC(O)CN3CCC(C(N)=O)CC3)ccc12` (centres undefined), the IC50 in data set [1] came to 10.9 µM. Further, the selectivity ratio was 11.9 in data set [2] and 5.7 in data set [3]. In addition, in data set [4], the CC50 stood at 62.4 µM.

For `NC(=O)C1CCN(CC(O)COc2ccc3c(-c4ccccc4)c(Cc4ccccc4)c(=O)oc3c2)CC1` (centres undefined), in data set [1], the IC50 came to 2.9 µM. Moreover, the selectivity ratio in data set [2] came out at 11.6; in data set [3] it was 8.6. Further, in data set [4], the CC50 is 25.2 µM.

Regarding `Cc1c(Cc2ccc(F)cc2F)c(=O)oc2cc(OCC(O)CN3CCC(C(N)=O)CC3)ccc12` (centres undefined), the IC50 in data set [1] stood at 1.2 µM. Moreover, the selectivity ratio is 23.6 in data set [2] and more than 81.1 in data set [3]. Moreover, the CC50 in data set [4] was more than 100 µM.

Turning to `Cc1c(Cc2ccccc2)c(=O)oc2cc(OCC(O)CN3CCC(C(N)=O)CC3)ccc12` (centres undefined), the IC50 in data set [1] is 3.4 µM. Besides, the selectivity ratio in data set [2] was 3.4; in data set [3] it was more than 29.4. The CC50 in data set [4] is more than 100 µM.

Consider `Cc1c(Cc2ccc(OC(F)(F)F)cc2)c(=O)oc2cc(OCC(O)CNc3nccs3)ccc12` (centres undefined), for which the IC50 in data set [1] was found to be 1.5 µM. Further, the selectivity ratio in data set [2] turned out to be 82.5; in data set [3], 66. Also, the CC50 in data set [4] worked out at 99 µM.

On to `Cc1c(Cc2ccc(-c3ccc(C#N)c(F)c3)cc2)c(=O)oc2cc(OCC(O)CN3CCC(C(N)=O)CC3)ccc12` (centres undefined), for which, in data set [1], the IC50 is 3.5 µM. Moreover, the selectivity ratio in data set [2] was 12.8; in data set [3] it was 8.2. The CC50 in data set [4] came out at 29.1 µM.

`NC(=O)C1CCN(CC(O)COc2ccc3c(C4CC4)cc(=O)oc3c2)CC1` (centres undefined): the half-inhibitory concentration (IC50) in data set [1] was determined as 17.7 µM. In addition, the selectivity ratio is 3 in data set [2] and more than 5.7 in data set [3]. In data set [4], the CC50 was more than 100 µM.

As for `Cc1c(Cc2ccccc2)c(=O)oc2cc(OCC(O)CNCCc3ccncc3)ccc12` (centres undefined), the IC50 in data set [1] is 0.9 µM. Further, the selectivity ratio in data set [2] was 36.6; in data set [3], more than 111. Moreover, the CC50 in data set [4] was more than 100 µM.

Turning to `C#CCNCC(O)COc1ccc2c(C)c(Cc3ccccc3)c(=O)oc2c1` (centres undefined), the IC50 in data set [1] worked out at 5.9 µM. Moreover, the selectivity ratio in data set [2] was found to be 17.2; in data set [3], 16.1. Also, the half-maximal cytotoxic concentration (CC50) in data set [4] turned out to be 95.5 µM.

As for `Cc1c(Cc2ccc(Br)cc2)c(=O)oc2cc(OCC(O)CN3CCC(C(N)=O)CC3)ccc12` (centres undefined), the IC50 in data set [1] worked out at 0.9 µM. The selectivity ratio is 85.7 in data set [2] and more than 111 in data set [3]. In data set [4], the CC50 was more than 100 µM.

Turning to `Cc1c(Cc2ccc(C(C)(C)C)cc2)c(=O)oc2cc(OCC(O)CN3CCC(C(N)=O)CC3)ccc12` (centres undefined), in data set [1], the IC50 was 11.7 µM. The selectivity ratio in data set [2] was 2.5; in data set [3] it was 1.3. In addition, in data set [4], the CC50 is 14.7 µM.

Regarding `Cc1c(Cc2ccc(-c3ccc(C(F)(F)F)cc3)cc2)c(=O)oc2cc(OCC(O)CN3CCC(C(N)=O)CC3)ccc12` (centres undefined), in data set [1], the IC50 stood at 1.2 µM. Further, the selectivity ratio in data set [2] was 76.9; in data set [3] it was more than 85.7. The half-maximal cytotoxic concentration (CC50) in data set [4] is more than 100 µM.
